Screens deposited in PubChem by The Scripps Research Institute Molecular Screening Center.
GPR7 antag = GPR7 receptor antagonists, primary screen, cell-based, fluorescence, single concentration | Neuropeptides B/W receptor type 1 (Homo sapiens), P48145 | GPR7-expressing cells, fluorescence antagonist assay | inhibition, % at 4.4 µM | hit rate 1.1% among 290,000 | AID 1861, 2009; in the data active = inhibition above about 16%, passing the limit was not always enough;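 note: cells stimulated with the agonist NPW; 0% = agonist with vehicle and 100% = vehicle without agonist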
OX1R antag-1 = OX1R (HCRTR1) antagonists, primary screen, fluorescence, CHO/OX1R cells, Fluo-8 calcium, orexin A; Fluo-8 calcium fluorescence; inhibition, % at 5 µM; hit rate 0.43% among 330,000;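 active = inhibition above its plate's threshold, mean inhibition of all tested compounds on the plate plus 3 SD, cut at about 37% in these data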;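 note: 0% = orexin A challenge wells and 100% = SB-334867-A antagonist wells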
CHO parental Ca = ATP-evoked calcium signal inhibitors, parental CHO, primary screen, counter-screen for OX1R antagonist project, cell-based, fluorescence, Fluo-8 calcium dye | parental CHO-K1, ATP-induced calcium, Fluo-8 fluorescence | inhibition, % at 5.6 µM | hit rate 0.63% among 330,000 | AID 463079, 2010;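 active = inhibition above that plate's mean sample inhibition plus 3 SD, cut at about 26% in these data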;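 note: 0% = ATP-challenged DMSO wells and 100% = DMSO wells without ATP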
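Test system: untransfected parental CHO cell line. Compound: one dose, 5.6 µM nominal. Detection: intracellular calcium via Fluo-8 no-wash fluorescent dye. Measure: % inhibition. Benchmarks: ATP-challenged DMSO wells low, unchallenged DMSO wells high.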
OX1R antag-2 = antagonists of human orexin 1 receptor (OX1R); Orexin/Hypocretin receptor type 1 (Homo sapiens), O43613; OX1R-expressing cells, FRET antagonist read-out; inhibition, % at 6.6 µM; hit rate 1.8% among 330,000; in the data active = inhibition mostly above about 38%, no sharp cut-off; inactive = mostly below about 40%;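 note: 0% = agonist challenge alone and 100% = reference antagonist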
GalR3 antag = GalR3 antagonists in HEK293 cells, primary screen, cell-based, fluorescence readout | hit rate 0.44% among 360,000 | inhibition, % at 3 µM | Galanin receptor type 3 (Homo sapiens), O60755 | HEK293 GalR3-CNG cAMP membrane potential fluorescence; galR3 body fused to GalR1 C-terminus;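 active = inhibition above the screen-wide average plus 3 SD, cut at about 13% in these data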;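 note: forskolin and galanin both at EC90 stimulate the cells; cAMP rise reported by CNG channel membrane potential dye signal; 0% = forskolin plus galanin with DMSO and 100% = forskolin alone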
Target sequence (O60755 1-299 limits assumed): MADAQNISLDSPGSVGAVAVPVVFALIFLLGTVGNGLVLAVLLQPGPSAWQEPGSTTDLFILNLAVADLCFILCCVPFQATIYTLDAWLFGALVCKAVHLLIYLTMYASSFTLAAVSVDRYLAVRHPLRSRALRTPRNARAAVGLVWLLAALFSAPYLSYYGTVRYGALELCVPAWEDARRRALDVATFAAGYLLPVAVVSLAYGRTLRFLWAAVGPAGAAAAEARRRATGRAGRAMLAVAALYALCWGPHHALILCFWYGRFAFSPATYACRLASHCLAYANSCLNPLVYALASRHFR
* marks the source's active call; other numbers are inactive results; x = no result shown. In the library only some 3.1% were active in any assay of this set; here they are far more common.

SMILES	GPR7 antag	OX1R antag-1	CHO parental Ca	OX1R antag-2	GalR3 antag
Cc1cc2cc(CCNC(=O)C(=O)c3c[nH]c4ccccc34)c(=O)[nH]c2cc1C	4	2	-20	65*	-3
COc1ccccc1S(=O)(=O)N(C)C[C@H]1OCc2cnnn2CCCC(=O)N([C@H](C)CO)C[C@@H]1C	x	x	x	x	0
COc1ccccc1N1C(=O)CC(Nc2ccc(N3CCOCC3)cc2)C1=O (stereo not given)	-12	-18	5	71*	-2
COC(=O)C1=C(CS(=O)(=O)c2ccccc2)NC(=O)NC1c1ccc(O)cc1 (stereo not given)	-4	-6	-4	13	-10
CCOc1ccc2nc3cc(NCc4ccc(OC)cc4)ccc3c(N)c2c1	-8	10	2	44*	x
CC(C)c1ccc(C(=O)N2CCN(c3cnn(C)c(=O)c3Cl)CC2)cc1	-6	-27	-24	25	-1
CCNC(=O)N(C)[C@H]1C[C@H]2c3[nH]c4c(-c5ccc6c(c5)OCO6)cccc4c3CCN2C(=O)[C@H]1[C@H](C)O	x	x	x	x	-8
COc1ccc(-c2sc3cc4c(cc3c2C#CCO)OCO4)cc1	x	-11	-13	1	-6
O=c1c(-c2nnc(SCc3ccc(Cl)cc3)o2)cccn1Cc1ccccc1	-14	-7	2	40*	-4
O=S(=O)(c1cccs1)N1CCN(CCOc2ccc(Cl)cc2)CC1	x	2	-4	11	0
N#Cc1nc(COc2ccc(Br)cc2)oc1N1CCN(Cc2ccccc2)CC1	29*	x	x	x	-3
COCCCn1[nH]c2c3c(ccc2c1=O)C(=O)c1ccccc1C3=O	3	-10	-13	75*	-3
Clc1nc(Nc2ccc(N3CCOCC3)cc2)c2ccccc2n1	4	-4	-9	70*	-4
COCCn1nnnc1C(C(C)C)N(Cc1cccnc1)Cc1cc2cc(OC)ccc2[nH]c1=O (stereo not given)	-15	-19	-21	16	11
CCc1nccn1C(=O)c1cnn2c(C(F)F)cc(-c3ccccc3)nc12	-9	-23	-16	66*	x
CSc1ccc(S(=O)(=O)NCC(=O)OCC(=O)NCCc2ccccc2)cc1[N+](=O)[O-]	x	-22	-19	37*	-2
Cc1ccccc1NC(=S)N(Cc1ccccc1)Cc1cccnc1	-8	-60	-26	11	1
O=C(COC(=O)c1ccc2ccccc2c1)NCc1ccccc1	x	x	x	x	2
COc1ccc(CCC(=O)Nc2ccc3c(c2)OCO3)cc1	13	-19	-14	12	-8
Cc1nc(NCC2CCCO2)c2nnn(Cc3ccccc3)c2n1 (stereo not given)	-8	1	-13	3	-7
O=C(Nc1ccc(Cl)c(Cl)c1)O/N=C/c1ccncc1	9	27	31*	45	-2
CCC(=O)N/C(=N/c1nc(C)cc(C)n1)Nc1ccc(C)cc1	9	-8	-8	-4	-13
CCNc1ccc(C(=O)Nc2ccc3nc(C)sc3c2)cc1[N+](=O)[O-]	-4	-25	-29	60*	3
CCOc1ccccc1N(CC(=O)NCCSc1ccccn1)S(=O)(=O)c1ccc(C)cc1	-2	-13	-32	42*	-6
C[C@H](NC(=O)c1ccco1)C(=O)NC1CCCCCC1	x	0	-8	-3	-7
SMILES	GPR7 antag	OX1R antag-1	CHO parental Ca	OX1R antag-2	GalR3 antag
CCOC(=O)c1ccc(NC(=O)c2nc(S(=O)(=O)Cc3ccccc3)ncc2Cl)cc1	22	73*	27	13	-7
CCc1ccc(NC(=O)CSc2nncn2-c2cccnc2)cc1	-1	-5	-5	-7	-7
CCOC(=O)COn1c(=O)c(-c2ccccc2)[n+]([O-])c2ccccc21	2	-15	-7	26	-10
CNC(=O)COC(=O)c1ccc2c(c1)S(=O)(=O)c1ccccc1C2=O	-11	-8	-12	74*	-2
CN1C[C@@H]2[C@@H]3C(=O)N(C)C(=O)[C@@H]3[C@](C)(C1=O)N2C(=O)c1ccc(Cl)c(Cl)c1	x	x	x	x	-4
CCCCC[n+]1ccn(C2=C([O-])c3ccccc3C(=O)/C2=N\S(=O)(=O)c2ccc(Cl)cc2)c1	-9	-21	-11	33	-4
C#CCOCCOCCOCCNc1nc(N2CCN(C(=O)CCCCCCCCCCNC(=O)Cn3cc(CCCCCN)nn3)CC2)nc(N2CCN(C(=O)CCCCCCCCCCNC(=O)Cn3cc(C[C@@H](C)O)nn3)CC2)n1	x	13	41*	-19	x
CC(=O)Nc1ncc(Cc2cc(Cl)ccc2Cl)s1	13	-22	-7	70*	1
CCOC(=O)N[C@H](C(=O)N1CCC[C@H]1C(=O)NCCc1ccccc1Cl)c1ccccc1	x	x	x	x	-4
CCN(CC)C(=O)Cn1cc(C(=O)C(=O)NCCCN2CCCCC2)c2ccccc21	-3	-22	-12	13	0
Cn1ncc(Cl)c1C(=O)Nc1sc2c(c1C(N)=O)CCC2	-11	13	-24	76*	-7
Nc1c(O)cccc1C(=O)O	x	4	1	61*	x
Nc1[nH]c(=O)nc(Nc2ccccc2)c1N=O	x	-17	2	55*	-4
S=C(NC1CCCCC1)N1CCN(C2CCCCC2)CC1	8	-28	-17	15	-3
